According to ChEMBL document CHEMBL3808334, “Synthesis and in vitro evaluation of novel triazine analogues as anticancer agents and their interaction studies with bovine serum albumin” (Eur J Med Chem, 2016):

What was measured:
Assay type in all cases: functional
[1] = Growth inhibition of human UO31 cells assessed as cell growth at 10^-5 M incubated for 48 hrs by sulforhodamine B assay; settings: UO-31, 48 h, read-out: Activity
NCI-H522 [2] = assay: Growth inhibition of human NCI-H522 cells assessed as cell growth at 10^-8 M incubated for 48 hrs by sulforhodamine B assay; settings: NCI-H522, 48 h, read-out: Activity
[3] = Growth inhibition of human HCC2998 cells incubated for 48 hrs by sulforhodamine B assay; settings: HCC 2998, 48 h
Outline: (§1)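 Cells seeded at 5,000–40,000/well according to doubling time and preincubated 24 h at 37 °C, 5% CO2. Time-zero plates were TCA-fixed. DMSO concentrate was diluted in medium with 50 µg/ml gentamicin to give five concentrations (10-fold or ½ log steps), then exposed 48 h. Cells were TCA-fixed, stained with 0.4% SRB and read at 515 nm. Percent growth was taken against time-zero and control; GI50, TGI and LC50 derived.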

[4] = Growth inhibition of human SF295 cells assessed as cell growth at 10^-7 M incubated for 48 hrs by sulforhodamine B assay; settings: SF-295, 48 h, read-out: Activity
[5] = Growth inhibition of human BT549 cells incubated for 48 hrs by sulforhodamine B assay; settings: BT-549, 48 h
Outline: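 Five-dose assay: five concentrations from 10-fold or ½-log serial dilutions. Cells are plated at 5,000–40,000 per well according to doubling time, grown 24 h, then exposed 48 h at 37 °C, 5% CO₂. Fixed with cold 50% TCA (final addition) for 60 min at 4 °C and stained with 0.4% SRB in 1% acetic acid. Bound dye is solubilized in 10 mM Tris base and read at 515 nm. GI₅₀ is where [(Ti−Tz)/(C−Tz)]×100 = 50, with a time-zero plate as Tz.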

KM12 = assay: Growth inhibition of human KM12 cells assessed as cell growth at 10^-5 M incubated for 48 hrs by sulforhodamine B assay; settings: KM12, 48 h, read-out: Activity
[6] = Growth inhibition of human SNB75 cells assessed as cell growth at 10^-7 M incubated for 48 hrs by sulforhodamine B assay; settings: SNB-75, 48 h, read-out: Activity
EKVX = assay: Growth inhibition of human EKVX cells assessed as cell growth at 10^-6 M incubated for 48 hrs by sulforhodamine B assay; settings: read-out: Activity; outline: as §1
[7] = Growth inhibition of human SF295 cells incubated for 48 hrs by sulforhodamine B assay; settings: SF-295, 48 h
Outline: (§2)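 Cells were plated at 5,000–40,000 per well according to doubling time and preincubated 24 h at 37 °C in 5% CO2; time-zero plates were then TCA-fixed. Five concentrations (10-fold or ½-log dilutions, DMSO stock) were incubated 48 h. Cells were TCA-fixed, stained with 0.4% SRB and read at 515 nm. GI50 was taken where [(Ti−Tz)/(C−Tz)]×100 = 50.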

SN12C = assay: Growth inhibition of human SN12C cells assessed as cell growth at 10 uM incubated for 48 hrs by sulforhodamine B assay; settings: read-out: Activity
[8] = Growth inhibition of human UO31 cells incubated for 48 hrs by sulforhodamine B assay; settings: UO-31, 48 h; for CC50: read-out: pLC50 (the source's name) (converted); outline: as §2
[9] = Growth inhibition of human HOP62 cells assessed as cell growth at 10 uM incubated for 48 hrs by sulforhodamine B assay; settings: HOP-62, 48 h, read-out: Activity
[10] = Growth inhibition of human HOP92 cells assessed as cell growth at 10^-7 M incubated for 48 hrs by sulforhodamine B assay; settings: HOP-92, 48 h, read-out: Activity
[11] = Growth inhibition of human PC3 cells assessed as cell growth at 10 uM incubated for 48 hrs by sulforhodamine B assay; settings: PC-3, 48 h, read-out: Activity
HT-29 = assay: Growth inhibition of human HT-29 cells assessed as cell growth at 10^-6 M incubated for 48 hrs by sulforhodamine B assay; settings: HT-29, 48 h, read-out: Activity
[12] = Growth inhibition of human UO31 cells assessed as cell growth at 10^-7 M incubated for 48 hrs by sulforhodamine B assay; settings: UO-31, 48 h, read-out: Activity
U-251 [13] = assay: Growth inhibition of human U251 cells assessed as cell growth at 10^-5 M incubated for 48 hrs by sulforhodamine B assay; settings: U-251, 48 h, read-out: Activity
[14] = Growth inhibition of human OVCAR8 cells assessed as cell growth at 10^-5 M incubated for 48 hrs by sulforhodamine B assay; settings: OVCAR-8, 48 h, read-out: Activity
[15] = Growth inhibition of human SF539 cells assessed as cell growth at 10^-8 M incubated for 48 hrs by sulforhodamine B assay; settings: SF-539, 48 h, read-out: Activity
[16] = Growth inhibition of human HOP92 cells assessed as cell growth at 10 uM incubated for 48 hrs by sulforhodamine B assay; settings: HOP-92, 48 h, read-out: Activity
NCI-H522 [17] = assay: Growth inhibition of human NCI-H522 cells assessed as cell growth at 10^-6 M incubated for 48 hrs by sulforhodamine B assay; settings: NCI-H522, 48 h, read-out: Activity
[18] = Growth inhibition of human SKOV3 cells incubated for 48 hrs by sulforhodamine B assay; settings: SK-OV-3, 48 h; outline: as §2
CCRF-CEM = assay: Growth inhibition of human CCRF-CEM cells assessed as cell growth at 10^-7 M incubated for 48 hrs by sulforhodamine B assay; settings: read-out: Activity
Outline: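 Leukemia line in the five-dose format: five concentrations from 10-fold or ½-log serial dilutions. Plated at 5,000–40,000 cells per well, preincubated 24 h, then compound added for 48 h at 37 °C, 5% CO₂. Sulforhodamine B absorbance read at 515 nm. Growth is computed against time-zero (Tz) and control (C) readings; GI₅₀ is where [(Ti−Tz)/(C−Tz)]×100 = 50.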

[19] = Growth inhibition of human DU145 cells assessed as cell growth at 10^-4 M incubated for 48 hrs by sulforhodamine B assay; settings: DU-145, 48 h, read-out: Activity; outline: as §1
U-251 [20] = assay: Growth inhibition of human U251 cells assessed as cell growth at 10^-4 M incubated for 48 hrs by sulforhodamine B assay; settings: U-251, 48 h, read-out: Activity
[21] = Growth inhibition of human Caki1 cells assessed as cell growth at 10^-8 M incubated for 48 hrs by sulforhodamine B assay; settings: CAKI-1, 48 h, read-out: Activity; outline: as §1
[22] = read-out: LC50 (the source's name)
[23] = read-out: pLC50 (the source's name) (converted)

## c1ccc(-c2nc(Nc3ccc(-c4nc5ccccc5[nH]4)cc3)nc(N3CCOCC3)n2)cc1
[1]
  growth at 10 µM: -78%
NCI-H522 [2]
  growth at 0.01 µM: 100%
[3]; read-out: GI50
  GI50: 1.9 µM
[3]; read-out: TGI
  TGI: 3.99 µM
[3]; read-out: pGI50 (converted)
  GI50: 1.91 µM
[3]; read-out: pTGI (converted)
  TGI: 3.98 µM
[4]
  growth at 0.1 µM: 101%
[5]; read-out: GI50
  GI50: 1.98 µM
[5]; [22]
  CC50: 7.68 µM
[5]; read-out: TGI
  TGI: 3.9 µM
[5]; read-out: pGI50 (converted)
  GI50: 2 µM
[5]; [23]
  CC50: 7.76 µM
[5]; read-out: pTGI (converted)
  TGI: 3.89 µM
KM12
  growth at 10 µM: -84%
[6]
  growth at 0.1 µM: 96%
EKVX
  growth at 1 µM: 81%
[7]; read-out: GI50
  GI50: 1.25 µM
[7]; [22]
  CC50: 6.47 µM
[7]; read-out: TGI
  TGI: 2.84 µM
[7]; read-out: pGI50 (converted)
  GI50: 1.26 µM
[7]; [23]
  CC50: 6.46 µM
[7]; read-out: pTGI (converted)
  TGI: 2.82 µM
SN12C
  growth at 10 µM: -62.8%
[8]
  LC50: 6.4 µM
  CC50: 6.46 µM
[8]; read-out: GI50
  GI50: 1.32 µM
[8]; read-out: TGI
  TGI: 2.91 µM
[8]; read-out: pGI50 (converted)
  GI50: 1.32 µM
[8]; read-out: pTGI (converted)
  TGI: 2.88 µM
[9]
  growth at 10 µM: -64.5%
[10]
  growth at 0.1 µM: 107%
[11]
  growth at 10 µM: -35.5%
HT-29
  growth at 1 µM: 36%
[12]
  growth at 0.1 µM: 82%
U-251 [13]
  growth at 10 µM: -85%
[14]
  growth at 10 µM: -78%
[15]
  growth at 0.01 µM: 98%
[16]
  growth at 10 µM: -66.2%
NCI-H522 [17]
  growth at 1 µM: 109%
[18]; read-out: GI50
  GI50: 2.11 µM
[18]; [22]
  CC50: 8.47 µM
[18]; read-out: TGI
  TGI: 4.23 µM
[18]; read-out: pGI50 (converted)
  GI50: 2.09 µM
[18]; [23]
  CC50: 8.51 µM
[18]; read-out: pTGI (converted)
  TGI: 4.27 µM
CCRF-CEM
  growth at 0.1 µM: 99%
[19]
  growth at 100 µM: -100%
U-251 [20]
  growth at 100 µM: -69%
[21]
  growth at 0.01 µM: 91%

## c1ccc2[nH]c(-c3ccc(Nc4nc(N5CCCCC5)nc(N5CCOCC5)n4)cc3)nc2c1
[1]
  growth at 10 µM: -35%
NCI-H522 [2]
  growth at 0.01 µM: 89%
[3]; read-out: GI50
  GI50: 3.74 µM
[3]; [22]
  CC50: > 100 µM
[3]; read-out: TGI
  TGI: > 100 µM
[3]; read-out: pGI50 (converted)
  GI50: 3.72 µM
[3]; [23]
  CC50: > 100 µM
[3]; read-out: pTGI (converted)
  TGI: > 100 µM
[4]
  growth at 0.1 µM: 94%
[5]; read-out: GI50
  GI50: 2.07 µM
[5]; [22]
  CC50: 92.7 µM
[5]; read-out: TGI
  TGI: 5.2 µM
[5]; read-out: pGI50 (converted)
  GI50: 2.09 µM
[5]; [23]
  CC50: 93.3 µM
[5]; read-out: pTGI (converted)
  TGI: 5.25 µM
KM12
  growth at 10 µM: -2%
[6]
  growth at 0.1 µM: 74%
EKVX
  growth at 1 µM: 84%
[7]; read-out: GI50
  GI50: 1.85 µM
[7]; [22]
  CC50: 34.6 µM
[7]; read-out: TGI
  TGI: 4.6 µM
[7]; read-out: pGI50 (converted)
  GI50: 1.86 µM
[7]; [23]
  CC50: 34.7 µM
[7]; read-out: pTGI (converted)
  TGI: 4.57 µM
SN12C
  growth at 10 µM: 52.4%
[8]
  LC50: > 100 µM
  CC50: > 100 µM
[8]; read-out: GI50
  GI50: 2 µM
[8]; read-out: TGI
  TGI: 5.14 µM
[8]; read-out: pGI50 (converted)
  GI50: 2 µM
[8]; read-out: pTGI (converted)
  TGI: 5.13 µM
[9]
  growth at 10 µM: -45.2%
[10]
  growth at 0.1 µM: 93%
[11]
  growth at 10 µM: 12.4%
HT-29
  growth at 1 µM: 104%
[12]
  growth at 0.1 µM: 86%
[14]
  growth at 10 µM: 9%
[15]
  growth at 0.01 µM: 99%
[16]
  growth at 10 µM: 43.4%
NCI-H522 [17]
  growth at 1 µM: 94%
[18]; read-out: GI50
  GI50: 2.37 µM
[18]; [22]
  CC50: 26.9 µM
[18]; read-out: TGI
  TGI: 5.43 µM
[18]; read-out: pGI50 (converted)
  GI50: 2.34 µM
[18]; [23]
  CC50: 26.9 µM
[18]; read-out: pTGI (converted)
  TGI: 5.37 µM
CCRF-CEM
  growth at 0.1 µM: 96%
[19]
  growth at 100 µM: 8%
U-251 [20]
  growth at 100 µM: -56%
[21]
  growth at 0.01 µM: 90%
